Experimental data as given in ChEMBL document CHEMBL1129260, “Evaluation of the stability and animal biodistribution of gadolinium (III) benzylamine-derivatized diethylenetriaminepentaacetic acid” (J Med Chem, 1996).

Assays:
Details in all cases: in vivo
[1] = species: Rattus norvegicus; assay: Biodistribution of Gd-LDTA (conjugated with galactose BSA) protein using [111In]- in mature female Sprague-Dawley rat bone marrow after injecting for 24 hour.; assay type: ADME, organism-based
[2] = species: Rattus norvegicus; assay: Biodistribution of In-LDTA (conjugated with galactose BSA)protein using [111In]- in mature female Sprague-Dawley rat blood after injecting for 4 hour.; assay type: ADME, organism-based
Summary of the method: (§1)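 SCN-LDTPA was coupled (pH 9 bicine, 24 h, RT) to BSA, mannosylated BSA or galactosylated BSA and FPLC-purified. The conjugate (400 μg) was labeled with 340 μCi 111In acetate at pH 5.5 for 45 min and gel-filtered. Mature female Sprague-Dawley rats received 19 μg of conjugate; four rats per time point. Blood, liver, bone, kidney and colon were taken and reported as %ID/organ.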

[3] = species: Rattus norvegicus; assay: Biodistribution of Gd-LDTA (conjugated with galactose BSA) protein using [153Gd]- in mature female Sprague-Dawley rat blood after injecting for 48 hour.
[4] = species: Rattus norvegicus; assay: Biodistribution of Gd-LDTA (conjugated with galactose BSA) protein using [111In]- in mature female Sprague-Dawley rat liver after injecting for 4 hour.; assay type: ADME, organism-based
Summary of the method: (§2)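 Conjugate of SCN-LDTPA with BSA, mannosylated BSA or galactosylated BSA (10 equiv chelate, pH 9 bicine, RT 24 h; FPLC-purified) was labelled with 340 μCi 111In acetate at pH 5.5 for 45 min. It was then gel-filtered (Biospin-6) and checked for purity by FPLC. Mature female Sprague-Dawley rats received 19 μg of conjugate. Four rats per time point (1, 4, 24, 48 h) were killed; blood, liver, bone, kidney and colon were taken and %ID/organ was calculated.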

[5] = species: Rattus norvegicus; assay: Biodistribution of In-LDTA (conjugated with galactose BSA)protein using [111In]- in mature female Sprague-Dawley rat bone after injecting for 24 hour.; assay type: ADME, organism-based, Bone element; summary of the method: as §1
[6] = species: Rattus norvegicus; assay: Biodistribution of Gd-LDTA (conjugated with mannose BSA) protein using [111In]- in mature female Sprague-Dawley rat kidney after injecting for 48 hour.; assay type: ADME, organism-based
[7] = species: Rattus norvegicus; assay: Biodistribution of Gd-LDTA (conjugated with galactose BSA) protein using [111In]- in mature female Sprague-Dawley rat bone after injecting for 48 hour.; assay type: ADME, organism-based, Bone element; summary of the method: as §2
[8] = species: Rattus norvegicus; assay: Biodistribution of Gd-LDTA (conjugated with galactose BSA) protein using [111In]- in mature female Sprague-Dawley rat bone marrow after injecting for 1 hour.; assay type: ADME, organism-based
[9] = species: Rattus norvegicus; assay: Biodistribution of In-LDTA (conjugated with galactose BSA)protein using [111In]- in mature female Sprague-Dawley rat kidney after injecting for 1 hour.; assay type: ADME, organism-based; summary of the method: as §1
[10] = species: Rattus norvegicus; assay: Biodistribution of In-LDTA (conjugated with galactose BSA)protein using [111In]- in mature female Sprague-Dawley rat kidney after injecting for 4 hour.; assay type: ADME, organism-based; summary of the method: as §1
[11] = species: Rattus norvegicus; assay: Biodistribution of In-LDTA (conjugated with BSA) protein using [111In]- in mature female Sprague-Dawley rat blood after injecting for 48 hour.; assay type: ADME, organism-based; summary of the method: as §1
[12] = species: Rattus norvegicus; assay: Biodistribution of In-LDTA (conjugated with mannoseBSA)protein using [111In]- in mature female Sprague-Dawley rat blood after injecting for 24 hour.; assay type: ADME, organism-based; summary of the method: as §1
[13] = species: Rattus norvegicus; assay: Biodistribution of Gd-LDTA (conjugated with mannose BSA) protein using [111In]- in mature female Sprague-Dawley rat colon after injecting for 96 hour.; assay type: ADME, organism-based
[14] = species: Rattus norvegicus; assay: Biodistribution of In-LDTA (conjugated with BSA) protein using [111In]- in mature female Sprague-Dawley rat blood after injecting for 24 hour.; assay type: ADME, organism-based; summary of the method: as §1
[15] = species: Rattus norvegicus; assay: Biodistribution of Gd-DTA (conjugated with BSA)protein using [111In]- in mature female Sprague-Dawley rat liver after injecting for 1 hour.; assay type: ADME, organism-based; summary of the method: as §2
[16] = species: Rattus norvegicus; assay: Biodistribution of Gd-LDTA (conjugated with galactose BSA) protein using [111In]- in mature female Sprague-Dawley rat bone after injecting for 96 hour.; assay type: ADME, organism-based, Bone element
[17] = species: Rattus norvegicus; assay: Biodistribution of Gd-LDTA (conjugated with galactose BSA) protein using [111In]- in mature female Sprague-Dawley rat kidney after injecting for 24 hour.; assay type: ADME, organism-based; summary of the method: as §2
[18] = species: Rattus norvegicus; assay: Biodistribution of Gd-LDTA (conjugated with mannose BSA) protein using [111In]- in mature female Sprague-Dawley rat bone marrow after injecting for 1 hour.; assay type: ADME, organism-based
[19] = species: Rattus norvegicus; assay: Biodistribution of In-LDTA (conjugated with mannoseBSA) protein using [111In]- in mature female Sprague-Dawley rat bone after injecting for 4 hour.; assay type: ADME, organism-based, Bone element; summary of the method: as §1
[20] = species: Rattus norvegicus; assay: Biodistribution of Gd-LDTA (conjugated with mannose BSA) protein using [111In]- in mature female Sprague-Dawley rat liver after injecting for 48 hour.; assay type: ADME, organism-based
[21] = species: Rattus norvegicus; assay: Biodistribution of In-LDTA (conjugated with BSA) protein using [111In]- in mature female Sprague-Dawley rat colon after injecting for 1 hour.; assay type: ADME, organism-based; summary of the method: as §1
[22] = species: Rattus norvegicus; assay: Biodistribution of Gd-DTA (conjugated with BSA) protein using [111In]- in mature female Sprague-Dawley rat colon after injecting for 48 hour.; assay type: ADME, organism-based; summary of the method: as §2
[23] = species: Rattus norvegicus; assay: Biodistribution of Gd-DTA (conjugated with BSA)protein using [153Gd]- in mature female Sprague-Dawley rat bone after injecting for 96 hour.
[24] = species: Rattus norvegicus; assay: Biodistribution of In-LDTA (conjugated with mannoseBSA) protein using [111In]- in mature female Sprague-Dawley rat liver after injecting for 48 hr.; assay type: ADME, organism-based; summary of the method: as §1
[25] = species: Rattus norvegicus; assay: Biodistribution of Gd-LDTA (conjugated with galactose BSA) protein using [111In]- in mature female Sprague-Dawley rat kidney after injecting for 96 hour.; assay type: ADME, organism-based
[26] = species: Rattus norvegicus; assay: Biodistribution of Gd-DTA (conjugated with BSA)protein using [111In]- in mature female Sprague-Dawley rat blood after injecting for 1 hour.; assay type: ADME, organism-based; summary of the method: as §2
[27] = species: Rattus norvegicus; assay: Biodistribution of Gd-DTA (conjugated with BSA)protein using [111In]- in mature female Sprague-Dawley rat bone after injecting for 4 hour.; assay type: ADME, organism-based, Bone element; summary of the method: as §2
[28] = species: Rattus norvegicus; assay: Biodistribution of In-LDTA (conjugated with mannoseBSA)protein using [111In]- in mature female Sprague-Dawley rat blood after injecting for 4 hour.; assay type: ADME, organism-based; summary of the method: as §1
[29] = species: Rattus norvegicus; assay: Biodistribution of In-LDTA (conjugated with galactose BSA)protein using [111In]- in mature female Sprague-Dawley rat kidney after injecting for 24 hour.; assay type: ADME, organism-based; summary of the method: as §1
[30] = species: Rattus norvegicus; assay: Biodistribution of In-LDTA (conjugated with galactose BSA)protein using [111In]- in mature female Sprague-Dawley rat colon after injecting for 4 hour.; assay type: ADME, organism-based; summary of the method: as §1
[31] = species: Rattus norvegicus; assay: Biodistribution of In-LDTA (conjugated with galactose BSA)protein using [111In]- in mature female Sprague-Dawley rat bone after injecting for 1 hour.; assay type: ADME, organism-based, Bone element; summary of the method: as §1
[32] = species: Rattus norvegicus; assay: Biodistribution of Gd-DTA (conjugated with BSA)protein using [153Gd]- in mature female Sprague-Dawley rat bone after injecting for 48 hour.
[33] = species: Rattus norvegicus; assay: Biodistribution of In-LDTA protein using [111In]- in mature female Sprague-Dawley rat blood after injecting for 1 hour.; assay type: ADME, organism-based; summary of the method: as §1
[34] = species: Rattus norvegicus; assay: Biodistribution of Gd-LDTA (conjugated with mannose BSA) protein using [111In]- in mature female Sprague-Dawley rat colon after injecting for 4 hour.; assay type: ADME, organism-based; summary of the method: as §2
[35] = species: Rattus norvegicus; assay: Biodistribution of Gd-LDTA (conjugated with mannose BSA) protein using [111In]- in mature female Sprague-Dawley rat colon after injecting for 24 hour.; assay type: ADME, organism-based; summary of the method: as §2
[36] = species: Rattus norvegicus; assay: Biodistribution of Gd-DTA (conjugated with BSA)protein using [111In]- in mature female Sprague-Dawley rat blood after injecting for 48 hour.; assay type: ADME, organism-based; summary of the method: as §2

ID/organ [1]: 0.04%
ID/organ [2]: 0.0462%
ID/organ [3]: 0.037%
ID/organ [4]: 86.1%
ID/organ [5]: 0.379%
ID/organ [6]: 0.379%
ID/organ [7]: 8.7%
ID/organ [8]: 0.031%
ID/organ [9]: 0.0446%
ID/organ [10]: 0.0688%
ID/organ [11]: 3.33%
ID/organ [12]: 0.129%
ID/organ [13]: 0.241%
ID/organ [14]: 10.8%
ID/organ [15]: 14.2%
ID/organ [16]: 9.55%
ID/organ [17]: 0.14%
ID/organ [18]: 2.61%
ID/organ [19]: 10.1%
ID/organ [20]: 35%
ID/organ [21]: 0.86%
ID/organ [22]: 2.37%
ID/organ [23]: 44.6%
ID/organ [24]: 61%
ID/organ [25]: 0.193%
ID/organ [26]: 83.4%
ID/organ [27]: 22.3%
ID/organ [28]: 0.149%
ID/organ [29]: 0.112%
ID/organ [30]: 4.8%
ID/organ [31]: 0.227%
ID/organ [32]: 35.9%
ID/organ [33]: 61.3%
ID/organ [34]: 0.327%
ID/organ [35]: 0.403%
ID/organ [36]: 3.37%
Compound: Nc1ccc(CC(C(=O)O)N(CCN(CC(=O)O)CC(=O)O)CCN(CC(=O)O)CC(=O)O)cc1 (stereo unspecified)
